Screening data as filed in PubChem.
Hits are enriched below; roughly 6.4% of the tested compounds scored in any of these assays.
NR3A LBD binder: modulators (binders) of human NR3A ligand-binding domain. NR3A LBD differential scanning fluorimetry, Tm shift; 0% = protein alone, 100% = glycine-bound protein. Tm shift relative to glycine control, % at 25 µM. 2.5% of 340,000 active. AID 1259313;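 active means melting temperature shift of at least 10% of the positive control shift, at one fixed dose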
Tb MetRS inh: blocks T. brucei methionyl-tRNA synthetase activity. AID 624268. inhibition, % at 11.9 µM. purified T. brucei MetRS, ATP depletion, Kinase-Glo luminescence. 0.4% of 360,000 active;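 active means inhibition above a per-plate cutoff of the control wells' mean inhibition plus 3 SD, cut at about 5.5% in these data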;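 further: 0% = DMSO wells median and 100% = median of wells with control inhibitor compound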
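System: purified T. brucei MetRS enzyme / Detection: Kinase-Glo luciferase luminescence reporting remaining unconsumed ATP / Medium: HEPES buffer with MgCl2, KCl, DTT, spermine, BSA, pyrophosphatase / Replication: singlicate, one well per compound / Evaluation: percent inhibition relative to median high and low control wells / Schedule: 2 h aminoacylation at 25 °C after 15 min preincubation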
WT yeast gro inh: growth inhibition of WT yeast, mitochondrial fusion screen; mitochondrial fusion phenotypic screen, WT strain; inhibition, % at 10 µM; 2.1% of 190,000 active; in the data active means inhibition above about 58%; tested in S. cerevisiae
MPTP block: permeability transition pore inhibition; isolated mouse mitochondria, Ca2+ swelling absorbance, 30 min; 1.4% of 360,000 active; inhibition, % at 10 µM;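 active means inhibition of 50% or more, scaled per plate between neutral and stimulator controls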;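 further: 0% = DMSO wells given calcium and 100% = 1 mM EGTA wells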
EBV gp42 inh: inhibitors of Epstein-Barr virus glycoprotein 42. Fluorescence polarization binding assay, mP read-out. inhibition, % (tested at 21.74 µM). 0.42% of 220,000 active. AID 1085; in the data active means inhibition above about 50%
Target sequence (Q1HVG2 whole entry, looked up): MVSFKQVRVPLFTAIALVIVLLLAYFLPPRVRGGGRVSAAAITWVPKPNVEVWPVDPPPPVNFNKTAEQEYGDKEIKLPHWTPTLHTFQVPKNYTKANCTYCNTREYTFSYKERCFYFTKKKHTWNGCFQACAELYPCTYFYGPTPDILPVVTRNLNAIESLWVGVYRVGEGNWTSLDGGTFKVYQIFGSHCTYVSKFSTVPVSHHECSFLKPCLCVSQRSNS
CHOP inh: blocks CHOP induction under ER stress. CHO-K1 CHOP-promoter luciferase, tunicamycin-induced, 15-18 h. 3.8% of 220,000 active. inhibition, % at 10 µM;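 active means compounds that reduced the stress-induced luciferase reporter signal by more than about 70% of percent inhibition, limit read from the data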;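 further: 0% = tunicamycin plus vehicle and 100% = wells without tunicamycin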
Numbers without * were called inactive; / = no result given.

SMILES	NR3A LBD binder	Tb MetRS inh	WT yeast gro inh	MPTP block	EBV gp42 inh	CHOP inh
CCCC(=O)Nc1ccc(-c2nc3cc(C)ccc3o2)cc1	14.2*	-1.2	4.2	-1.7	-10.4	49.5
CC(C)N1C(=S)SC(C)(C)C1n1oc(=O)n(-c2cccc(Cl)c2)c1=O (stereo not drawn)	-6.7	0.4	7.6	1.1	-3.1	12.8
CC(C)NC(=O)c1ccc(COc2ccc(C(C)(C)C)cc2)o1	16.1*	-1.4	/	26.1	/	/
CCN(CC)c1ccc2cc(S(=O)(=O)c3ccc(Cl)cc3)c(=O)oc2c1	-3.8	-0.7	-4.2	1.2	159.2*	-8.0
CCn1cc(Br)c(C(=O)NC(=S)Nc2ccc(C(=O)OC)cc2)n1	12.2*	-0.7	6.9	3.4	7.4	34.4
C[C@@H](O)[C@H]1O[C@]2(C)CCC[C@H]1O2	0.5	0.2	/	0.7	/	/
S=C1NC(c2cccs2)=CC(c2ccc(Br)cc2)N1 (stereo not drawn)	-15.9	0.8	71.9*	0.9	2.8	23.3
COc1ccccc1NC(=O)N(C)C[C@H]1OCc2cn(nn2)CCCC(=O)N([C@@H](C)CO)C[C@@H]1C	/	-1.2	/	-1.1	/	/
c1ccc(-c2csc3ncnc(NCCCN4CCOCC4)c23)cc1	0.7	0.1	-9.0	6.4	-3.3	6.4
CCc1nnc(NS(=O)(=O)c2ccc(N=Cc3c(C)[nH]n(-c4cccc(Cl)c4)c3=O)cc2)s1	20.1*	0.2	-4.8	10.3	1.1	9.2
COc1ccc(-c2cc(=O)oc3c(O)c(O)ccc23)cc1	28.7*	0.0	/	3.6	/	/
CCOC(=O)c1c(NC(=O)CSc2nnc(C)c(=O)[nH]2)sc2c1CCCC2	-7.0	0.1	-9.7	6.7	-9.9	15.8
CN1CCC2(CC1)N=C(c1ccc(F)cc1)C(=S)N2C(=O)c1ccc(C(C)(C)C)cc1	2.4	0.1	1.6	-0.1	-21.8	80.9*
O=C(CNCc1ccccc1Cl)Nc1cc(S(=O)(=O)N2CCOCC2)ccc1Cl	0.5	-0.3	/	0.5	/	/
CC(NCC(O)COc1ccc(S(=O)(=O)N2CCOCC2)cc1)c1ccccc1 (stereo not drawn)	-0.2	0.2	-8.9	0.7	-10.4	25.9
CCc1cc2c(=O)n(C(C)C(=O)OC3CCCCC3)cnc2s1 (stereo not drawn)	0.0	-2.1	14.9	0.0	-8.9	71.8*
Cn1cccc1/C=C1\SC(=S)N(NC(=O)c2cccc(Cl)c2)C1=O	13.0*	-4.2	22.1	1.6	-94.1	8.1
Cc1ccc([N+](=O)[O-])c2cccnc12	0.0	-0.1	-52.1	1.1	-13.6	37.3
Cc1ccc(N(Cc2ccccc2)C(=O)c2cccc(S(=O)(=O)N3CCOCC3)c2)cc1	-0.3	-0.5	/	0.1	/	/
CC(C)(C)N(Cc1ccccc1)C(=O)c1ccc(Cl)cc1[N+](=O)[O-]	-0.3	-0.2	4.0	5.3	5.9	33.7
CSc1nc(Oc2ccc3ccccc3c2)c2sccc2n1	-2.4	-0.1	37.2	0.4	1.9	-20.4
CCOC(=O)CC1C(=O)NCCN1Cc1ccc(OC)c(OC)c1 (stereo not drawn)	-0.4	0.2	6.3	4.0	-12.2	4.9
